According to ChEMBL document CHEMBL5303300, “EUbOPEN Chemogenomics Library - Multiplex” (2023):
“And” between values parts separate entries of the source, which are not always exact repeats. Equal entries are not always repeated.

Key:
Fibroblast = experiment: Multiplex assay against human fibroblast; assay type: toxicity, cell-based; conditions: number of replicates 2
Method in brief: (§1)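 Values for tubulin, mitochondrial-mass and membrane-permeability phenotypes are per cents of cells with healthy nuclei. These cells were identified by CellPathfinder machine-learning gating of live cells that had been stained at seeding with Hoechst33342, BioTracker Green Microtubule Cytoskeleton Dye, MitoTracker Red and Annexin V Alexa Fluor 680 and imaged on a CQ1 microscope at 37°C and 5% CO2 after compound addition. The gating first set Hoechst high-intensity objects apart from normal cells, then split normal cells into healthy, pyknosed or fragmented nuclei, and pyknosed cells into mitotic or apoptotic.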

HEK-293T = experiment: Multiplex assay against HEK293T; assay type: toxicity, cell-based; conditions: human, number of replicates 2; method in brief: as §1
[1] = 24 h, 10 µM, compound concentration 10 uM
[2] = 48 h, 1 µM, compound concentration 1 uM
[3] = 48 h, 10 µM, compound concentration 10 uM
[4] = 12 h, 1 µM, compound concentration 1 uM
[5] = 12 h, 10 µM, compound concentration 10 uM
[6] = 24 h, 1 µM, compound concentration 1 uM

With `CCCN(CCc1cccs1)[C@H]1CCc2c(O)cccc2C1` [ROTIGOTINE] the “Population Mitochondria Different-Phenotype (%)” value (Fibroblast; [1]) was 0% and 2%, the “Population Normal (%)” value (Fibroblast; [1]) was 100% and the “Population Pyknosed Nuclei (%)” value (Fibroblast; [1]) was 3% and 5%. The “Population Tubulin-Different-Phenotype (%)” value (Fibroblast; [1]) was 10% and 8%, the “Population Apoptotic (%)” value (Fibroblast; [2]) was 36% and 68% and the “Population Fragmented Nuclei (%)” value (Fibroblast; [2]) was 11% and 13%. For the same molecule, the “Population Healthy Nuclei (%)” value (Fibroblast; [2]) was 82% and 79%, the “Population Hoechst High Intensity Objects (%)” value (Fibroblast; [2]) was 0% and the “Population Membrane Permeable-Phenotype (%)” value (Fibroblast; [2]) was 3% and 2%. For the same molecule, the “Population Mitochondria Different-Phenotype (%)” value (Fibroblast; [2]) was 0%, the “Population Mitotic Cells (%)” value (Fibroblast; [2]) was 63% and 31% and the “Population Normal (%)” value (Fibroblast; [2]) was 100%. The “Population Pyknosed Nuclei (%)” value (Fibroblast; [2]) was 5% and 7%, the “Population Tubulin-Different-Phenotype (%)” value (Fibroblast; [2]) was 5% and 3% and the “Population Apoptotic (%)” value (Fibroblast; [3]) was 87% and 80%. The “Population Fragmented Nuclei (%)” value (Fibroblast; [3]) was 19% and 20%, the “Population Healthy Nuclei (%)” value (Fibroblast; [3]) was 76% and 77% and the “Population Hoechst High Intensity Objects (%)” value (Fibroblast; [3]) was 0%. For the same molecule, the “Population Membrane Permeable-Phenotype (%)” value (Fibroblast; [3]) was 3% and 1%, the “Population Mitochondria Different-Phenotype (%)” value (Fibroblast; [3]) was 0% and the “Population Mitotic Cells (%)” value (Fibroblast; [3]) was 12% and 20%. For the same molecule, the “Population Normal (%)” value (Fibroblast; [3]) was 100%, the “Population Pyknosed Nuclei (%)” value (Fibroblast; [3]) was 4% and 2% and the “Population Tubulin-Different-Phenotype (%)” value (Fibroblast; [3]) was 9% and 3%. The “Population Apoptotic (%)” value (HEK-293T; [4]) was 43% and 35%, the “Population Fragmented Nuclei (%)” value (HEK-293T; [4]) was 3% and 1% and the “Population Healthy Nuclei (%)” value (HEK-293T; [4]) was 83% and 85%. For the same molecule, the “Population Hoechst High Intensity Objects (%)” value (HEK-293T; [4]) was 9% and 5%, the “Population Membrane Permeable-Phenotype (%)” value (HEK-293T; [4]) was 1% and 2% and the “Population Mitochondria Different-Phenotype (%)” value (HEK-293T; [4]) was 13% and 14%. The “Population Mitotic Cells (%)” value (HEK-293T; [4]) was 56% and 64%, the “Population Normal (%)” value (HEK-293T; [4]) was 90% and 94% and the “Population Pyknosed Nuclei (%)” value (HEK-293T; [4]) was 12%. The “Population Tubulin-Different-Phenotype (%)” value (HEK-293T; [4]) was 50% and 48%, the “Total Cell Count” value (HEK-293T; [4]) was 619 and 758 and the “Population Apoptotic (%)” value (HEK-293T; [5]) was 39% and 66%. For the same molecule, the “Population Fragmented Nuclei (%)” value (HEK-293T; [5]) was 3% and 2%, the “Population Healthy Nuclei (%)” value (HEK-293T; [5]) was 88% and the “Population Hoechst High Intensity Objects (%)” value (HEK-293T; [5]) was 8% and 5%. The “Population Membrane Permeable-Phenotype (%)” value (HEK-293T; [5]) was 4% and 2%, the “Population Mitochondria Different-Phenotype (%)” value (HEK-293T; [5]) was 13% and 17% and the “Population Mitotic Cells (%)” value (HEK-293T; [5]) was 60% and 33%. For the same molecule, the “Population Normal (%)” value (HEK-293T; [5]) was 91% and 94%, the “Population Pyknosed Nuclei (%)” value (HEK-293T; [5]) was 7% and 8% and the “Population Tubulin-Different-Phenotype (%)” value (HEK-293T; [5]) was 66% and 65%. For the same molecule, the “Total Cell Count” value (HEK-293T; [5]) was 592 and 535, the “Population Apoptotic (%)” value (HEK-293T; [6]) was 20% and 41% and the “Population Fragmented Nuclei (%)” value (HEK-293T; [6]) was 6% and 5%. The “Population Healthy Nuclei (%)” value (HEK-293T; [6]) was 89% and 88%, the “Population Hoechst High Intensity Objects (%)” value (HEK-293T; [6]) was 8% and the “Population Membrane Permeable-Phenotype (%)” value (HEK-293T; [6]) was 2%. For the same molecule, the “Population Mitochondria Different-Phenotype (%)” value (HEK-293T; [6]) was 3%, the “Population Mitotic Cells (%)” value (HEK-293T; [6]) was 80% and 58% and the “Population Normal (%)” value (HEK-293T; [6]) was 91%. The “Population Pyknosed Nuclei (%)” value (HEK-293T; [6]) was 3% and 6%, the “Population Tubulin-Different-Phenotype (%)” value (HEK-293T; [6]) was 30% and 32% and the “Total Cell Count” value (HEK-293T; [6]) was 1198 and 930. The “Population Apoptotic (%)” value (HEK-293T; [1]) was 25% and 32%, the “Population Fragmented Nuclei (%)” value (HEK-293T; [1]) was 5% and 7% and the “Population Healthy Nuclei (%)” value (HEK-293T; [1]) was 89% and 86%. The “Population Hoechst High Intensity Objects (%)” value (HEK-293T; [1]) was 8% and 9%, the “Population Membrane Permeable-Phenotype (%)” value (HEK-293T; [1]) was 2% and 4% and the “Population Mitochondria Different-Phenotype (%)” value (HEK-293T; [1]) was 9% and 5%. For the same molecule, the “Population Mitotic Cells (%)” value (HEK-293T; [1]) was 74% and 67%, the “Population Normal (%)” value (HEK-293T; [1]) was 91% and 90% and the “Population Pyknosed Nuclei (%)” value (HEK-293T; [1]) was 5%. For the same molecule, the “Population Tubulin-Different-Phenotype (%)” value (HEK-293T; [1]) was 50% and 47%, the “Total Cell Count” value (HEK-293T; [1]) was 859 and 863 and the “Population Apoptotic (%)” value (HEK-293T; [2]) was 5% and 13%. For the same molecule, the “Population Fragmented Nuclei (%)” value (HEK-293T; [2]) was 18% and 11%, the “Population Healthy Nuclei (%)” value (HEK-293T; [2]) was 79% and 85% and the “Population Hoechst High Intensity Objects (%)” value (HEK-293T; [2]) was 9% and 10%. For the same molecule, the “Population Membrane Permeable-Phenotype (%)” value (HEK-293T; [2]) was 5% and 3%, the “Population Mitochondria Different-Phenotype (%)” value (HEK-293T; [2]) was 0% and the “Population Mitotic Cells (%)” value (HEK-293T; [2]) was 94% and 86%. The “Population Normal (%)” value (HEK-293T; [2]) was 90% and 89%, the “Population Pyknosed Nuclei (%)” value (HEK-293T; [2]) was 2% and the “Population Tubulin-Different-Phenotype (%)” value (HEK-293T; [2]) was 11% and 17%. The “Total Cell Count” value (HEK-293T; [2]) was 3231 and 2107, the “Population Fragmented Nuclei (%)” value (HEK-293T; [3]) was 22% and 16% and the “Population Healthy Nuclei (%)” value (HEK-293T; [3]) was 76% and 81%. For the same molecule, the “Population Hoechst High Intensity Objects (%)” value (HEK-293T; [3]) was 9% and 8%, the “Population Membrane Permeable-Phenotype (%)” value (HEK-293T; [3]) was 7% and 6% and the “Population Mitochondria Different-Phenotype (%)” value (HEK-293T; [3]) was 0% and 1%. For the same molecule, the “Population Mitotic Cells (%)” value (HEK-293T; [3]) was 83% and 95%, the “Population Normal (%)” value (HEK-293T; [3]) was 90% and 91% and the “Population Pyknosed Nuclei (%)” value (HEK-293T; [3]) was 1% and 2%. The “Population Tubulin-Different-Phenotype (%)” value (HEK-293T; [3]) was 22% and 24% and the “Total Cell Count” value (HEK-293T; [3]) was 2378 and 2001.
